PRMT1 inh: blocks human protein arginine methyltransferase 1. Q99873. inhibition, % at 2.79 µM. recombinant PRMT1, activity-based probe fluorescence polarization. hit rate 1.3% among 370,000;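 active means inhibition above about 21% made by adding two undisclosed values, limit read from the data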
PME-1 inh: PME-1 (human) inhibition; Q9Y570; recombinant PME-1, FP-Rh probe fluorescence polarization; inhibition, % at 5.9 µM; hit rate 0.53% among 320,000;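 active means inhibition above the campaign mean of all compounds plus 3 SD, cut at about 26% in these data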;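 further: competitive labeling of PME-1 active site by serine hydrolase directed probe; 0% = PME-1 with DMSO and 100% = wells lacking PME-1 enzyme; inhibitors block probe labeling so polarization falls and inhibition rises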
GSTO1 counter: GSTO1 inhibition, counter-screen for RBBP9 inhibitors. P78417. recombinant GSTO1, activity-based probe fluorescence polarization. inhibition, % at 5.96 µM. hit rate 1.1% among 300,000. AID 1974;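 active means inhibition above the campaign mean inhibition plus 3 SD, cut at about 35% in these data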;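 further: 0% = GSTO1-1 with DMSO and 100% = wells lacking GSTO1-1 enzyme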
PAD4 inh: PAD4 (human) enzyme inhibition; recombinant PAD4, RCA probe fluorescence polarization; inhibition, % at 6.36 µM; hit rate 0.41% among 330,000;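 active means percent inhibition above a cutoff equal to the mean of all tested compounds plus 3 SD, cut at about 15% in these data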;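 further: 0% = PAD4 with RCA probe and DMSO and 100% = probe without PAD4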
Target sequence (Q9UM07 whole entry, looked up): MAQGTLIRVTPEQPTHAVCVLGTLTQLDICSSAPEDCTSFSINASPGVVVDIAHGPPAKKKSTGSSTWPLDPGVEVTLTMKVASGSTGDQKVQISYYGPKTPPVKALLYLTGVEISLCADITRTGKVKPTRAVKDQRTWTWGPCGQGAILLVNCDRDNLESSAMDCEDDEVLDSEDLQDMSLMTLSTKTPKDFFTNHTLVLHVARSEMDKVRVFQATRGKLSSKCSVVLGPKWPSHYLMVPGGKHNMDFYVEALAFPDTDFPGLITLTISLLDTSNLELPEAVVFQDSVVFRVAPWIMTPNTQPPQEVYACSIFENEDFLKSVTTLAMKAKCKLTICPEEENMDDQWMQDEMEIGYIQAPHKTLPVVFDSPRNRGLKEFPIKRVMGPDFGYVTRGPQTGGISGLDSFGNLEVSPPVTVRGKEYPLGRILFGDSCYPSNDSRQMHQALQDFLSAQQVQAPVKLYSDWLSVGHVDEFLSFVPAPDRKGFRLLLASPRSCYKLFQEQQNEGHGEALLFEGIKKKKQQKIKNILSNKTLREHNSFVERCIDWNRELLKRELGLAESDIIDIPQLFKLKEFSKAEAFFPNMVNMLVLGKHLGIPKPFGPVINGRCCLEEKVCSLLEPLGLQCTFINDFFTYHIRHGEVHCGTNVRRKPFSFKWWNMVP
Fam108B inh: Fam108B inhibition, counter-screen for RBBP9 inhibitors. inhibition, % at 9.51 µM. AID 1947. recombinant Fam108B, FP-Rh probe fluorescence polarization. hit rate 0.33% among 300,000;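 active means inhibition above the screen mean inhibition plus 3 SD, computed separately per campaign, cut at about 18% in these data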;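 further: inhibitors lower polarization as less probe binds the enzyme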
RBBP9 inh: human RBBP9 hydrolase inhibition | hit rate 0.2% among 220,000 | O75884 | inhibition, % at 7.94 µM | recombinant RBBP9, FP-Rh probe fluorescence polarization | AID 1515;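 active means inhibition above the campaign mean of all tested compounds plus 3 SD, cut at about 14% in these data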;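 further: plate controls were DMSO wells with RBBP9 for no effect and wells lacking RBBP9 protein for full effect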
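Measured by: FP readout at 525/598 nm; material: recombinant human RBBP9; also added: Serine-hydrolase probe FP-Rh, 375 nM pre-mixing; medium: Tris buffer pH 8.0, NaCl, Pluronic; replication: one well per compound; doses: one concentration, 7.94 µM nominal, 0.794% DMSO; timing: preincubation 30 min plus labeling 45 min at 25 °C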
The depositor's hits bear a star; / = not tested or not shown. Shown are actives, neighbours in structure and some others; about 2.3% of the full set was active somewhere.

SMILES | PRMT1 inh | PME-1 inh | GSTO1 counter | PAD4 inh | Fam108B inh | RBBP9 inh
O=C(OC[C@H]1O[C@@H](OC(=O)c2cc(O)c(O)c(OC(=O)c3cc(O)c(O)c(O)c3)c2)[C@H](OC(=O)c2cc(O)c(O)c(OC(=O)c3cc(O)c(O)c(O)c3)c2)[C@@H](OC(=O)c2cc(O)c(O)c(OC(=O)c3cc(O)c(O)c(O)c3)c2)[C@@H]1OC(=O)c1cc(O)c(O)c(OC(=O)c2cc(O)c(O)c(O)c2)c1)c1cc(O)c(O)c(OC(=O)c2cc(O)c(O)c(O)c2)c1 | / | 26* | 35 | -55 | 65* | /
CCOC(=O)C1CCCN(C2CC(=O)N(c3ccc(C(C)C)cc3)C2=O)C1 (centres undefined) | 12 | 1 | 2 | 6 | -2 | -5
N#CC1=C(Nc2ccccc2Cl)SC(c2ccccc2O)NC1=O (centres undefined) | 24* | -7 | -7 | 3 | 0 | 3
O=C(CC(SCc1ccco1)c1ccc(O)cc1)c1cccs1 (centres undefined) | 22* | -3 | -7 | -1 | -1 | 1
Cc1cc(O)c2c(c1)C(=O)c1cccc(O)c1C2=O | 10 | / | / | / | / | -8
O=C(O)c1ccnc(SCC(=O)c2ccccc2)c1 | 23* | -5 | 5 | 2 | -1 | -3
CN1CCN(C2=C(Cl)C(=O)N(C3CCCCC3)C2=O)CC1 | 5 | 9 | 0 | -2 | 1 | -11
O=C(O)c1ccc(-c2ccc(/C=N/Nc3ccc([N+](=O)[O-])cc3)o2)cc1 | -6 | 47* | -7 | -8 | 14 | 2
NS(=O)(=O)c1ccc(Nc2ccc([N+](=O)[O-])c3nonc23)cc1 | 1 | -8 | 37* | -3 | 3 | 7
CC(=O)OCC1=C(C(=O)O)N2C(=O)C(NC(=O)CC(C)c3ccccc3)C2SC1 (centres undefined) | 22* | 1 | / | 0 | / | /
COc1ccccc1Nc1nc(-c2sc(NC(=O)c3ccc([N+](=O)[O-])cc3)nc2C)cs1 | / | 24 | 11 | 0 | 25* | -4
CCN(CC(=O)NCc1cccs1)C(=O)c1ccc(C)o1 | -2 | / | / | 1 | / | /
COC/C=C/C1=CC2=CC(=O)C(C)(OC(=O)c3ccco3)C(=O)C2=CO1 (centres undefined) | / | -4 | 36* | 24* | 9 | /
COC(=O)[C@@]12CCCCN1[C@H](c1ccc(-c3ccc(Cl)c(Cl)c3)c(OC)c1)[C@H]1C(=O)N(C)C(=O)[C@H]12 | -1 | / | / | -2 | / | /
FC(F)(F)c1cccc(NC(=S)NNC(=S)Nc2cccc(C(F)(F)F)c2)c1 | / | 33* | -4 | 1 | 13 | -9
CCn1c(N)c(C(=O)NC)sc1=S | 25* | 1 | 0 | -1 | 1 | -6
CCC(C)[C@@H](NC(=O)OC(C)(C)C)c1nnc(S(=O)(=O)Cc2cccc(C)c2)o1 (some centres undefined) | 18 | / | / | / | / | 5
COc1ccc(/C=C2\SC(=O)N(CC(=O)NNC(=O)c3ccccc3O)C2=O)cc1OC | 6 | -13 | 38* | 2 | 7 | -7
Cc1nc2c(=O)[nH]c(=S)[nH]c2[nH]c1=O | 24* | / | / | / | / | /
CC(C)CN1C=C2C(=O)C(C)(OC(=O)C3CCCC3)C(=O)C=C2C=C1c1ccsc1 (centres undefined) | 6 | 1 | 25 | -12 | 1 | /
CCOC(=O)C(C)(C)N(Cc1ccc(C)cc1)S(=O)(=O)c1ccc(Cl)c([N+](=O)[O-])c1 | -1 | -5 | 62* | 6 | -2 | 0
O=C(CSc1nnc(-c2ccco2)n1-c1ccc(Cl)cc1)Nc1cccc2ccccc12 | 6 | / | / | / | / | /
CC(C)(C)NC(=O)c1ccccc1-c1nc2ccccc2s1 | 24* | 1 | -4 | 0 | 0 | 4
COC(=O)N1C(=O)[C@](c2ccc(OC)cc2)(C(C)C)N1C(=O)OC | -2 | 49* | -8 | -2 | 0 | /
O=C(NNC(=S)Nc1ccccc1Cl)c1ccccc1 | -2 | 2 | 2 | -5 | -1 | /
SMILES | PRMT1 inh | PME-1 inh | GSTO1 counter | PAD4 inh | Fam108B inh | RBBP9 inh
O=C(CCN1C(=O)C2CC=CCC2C1=O)Nc1cc(C(F)(F)F)ccc1N1CCCC1 (centres undefined) | -9 | -2 | 36* | 1 | -3 | /
COc1ccc(Cc2c(O)nc(SCC(=O)c3ccc(OC)cc3)[nH]c2=O)cc1 | 22* | -5 | -1 | 10 | -2 | 0
c1ccc2c(c1)OCCc1c-2[nH]c2ccccc12 | 2 | 33* | 8 | -1 | 2 | /
COc1ccc(Nc2nnc(-c3ccc4c(c3)OCO4)o2)cc1 | 24* | / | / | / | / | /
O=C(CSc1nc2cc([N+](=O)[O-])ccc2n1-c1ccccc1)NCc1ccc2c(c1)OCO2 | 24* | -1 | 2 | -7 | 0 | 11
CC(=O)N1CCN(CC(=O)c2ccc(Br)cc2)CC1 | 0 | 7 | 1 | 0 | 8 | 2
O=C(Nc1ccc2c(c1)CCC2)C1CCN(c2ncccn2)CC1 | -2 | 4 | 12 | -6 | 4 | -3
Cc1ccc(OC(C)C(=O)N=Nc2c(O)[nH]c3ccc([N+](=O)[O-])cc23)cc1 (centres undefined) | -3 | 5 | 36* | -4 | 7 | -3
COC1OC(COC(=O)c2ccccc2)C(OC(=O)c2ccccc2)C1OC(=O)c1ccccc1 (centres undefined) | -2 | -5 | -6 | 3 | -2 | /
Cc1cccc[n+]1CC(=O)Nc1ccc([N+](=O)[O-])cc1 | -3 | 0 | 0 | -7 | -1 | /
COc1cc(C2C(C#N)=C(N)OC3=C2C(=O)CC(C)(C)C3)c([N+](=O)[O-])cc1OC (centres undefined) | 19 | 0 | 0 | -7 | 6 | -4
COC(=O)c1cc(O)c(O)c(O)c1 | 4 | -7 | 47* | 5 | -5 | 1
Cc1c(Br)c(=O)oc2c(Br)c(O)ccc12 | -1 | -3 | -23 | 2 | 1 | 3
CCOc1cc(C2NC(=S)NC(C)=C2C(=O)Nc2ccccc2)ccc1O (centres undefined) | 22* | 0 | -3 | -2 | -1 | -2
Cc1cc(N(CCO)CCO)ccc1N=Nc1cc(F)ccc1F | -2 | 9 | 5 | -3 | 4 | -1
COc1cc2c(C#N)c(N3CCc4ccccc4C3)nc(N)c2c(N)n1 | 18 | 39* | 8 | -16 | 15 | -5
CC(=O)c1c(C)oc2ccc(N(C(C)=O)S(=O)(=O)c3ccc(Cl)c([N+](=O)[O-])c3)cc12 | 1 | 0 | 22 | 5 | -2 | -8
O=S(=O)(c1ccc(S(=O)(=O)N2CCCC2)cc1)N1CCCCC1 | / | 4 | 2 | -3 | -5 | /
Cc1ccc(NC(=O)CN2C(=O)N/C(=C/c3cc(C)n(-c4cccc(C(=O)O)c4)c3C)C2=O)cc1 | 25* | / | / | / | / | -3
COc1ccc(N2C(=O)CC(N3CCOCC3)C2=O)cc1 (centres undefined) | 21* | 0 | -2 | -4 | -3 | 3
O=C1CCC(C(=O)NCCN2C(=O)S/C(=C\c3cccnc3)C2=O)=NN1 | 4 | -1 | -5 | 3 | 3 | -2
Oc1ccc(N=C/C=C/c2ccc(Br)cc2)cc1-c1nc2ccccc2s1 | / | 2 | 36* | -5 | 12 | -7
CCCS(=O)(=O)N1CCCC(C(=O)NCCCN(Cc2ccccc2)C(C)C)C1 (centres undefined) | 0 | -7 | 0 | 7 | 7 | -2

Compound activity from PubChem BioAssay.
